The values that follow come from ChEMBL document CHEMBL3098077, “Discovery of novel antitumor dibenzocyclooctatetraene derivatives and related biphenyls as potent inhibitors of NF-κB signaling pathway” (Bioorg Med Chem, 2014).

As a reminder, the GI50 is the concentration that inhibits growth by half. Lower therefore signals greater sensitivity of the cells. The term IC50 denotes the concentration needed to halve the response being measured. Lower therefore signals inhibition by little substance.

The source made the active and inactive calls. The rule behind the calls is not given here.

The test system of one experiment is A549. As to the kind of experiment: Cytotoxicity against human A549 cells by SRB assay. In kind it is functional. An outline of the steps: (§1)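 SRB growth assay; GI50 taken as molar concentration giving 50% tumor cell growth inhibition. Paclitaxel run as positive control. KBvin is a P-gp-expressing epidermoid carcinoma of the nasopharynx line.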
(The SRB assay estimates cell density from bound dye.)

A short description of experiment [1]: Cytotoxicity against human KBVIN cells by SRB assay. In kind it is functional. An outline of the steps:
as §1

The next experiment concerns DU-145. As to the kind of experiment: Cytotoxicity against human DU145 cells by SRB assay. In kind it is functional. The gist of the method:
as §1

A further experiment has as its system KB. Description: Cytotoxicity against human KB cells by SRB assay. In kind it is functional. The gist of the method:
as §1

Experiment [2] in a line: (§2) Inhibition of LPS-induced NF-kappaB activation in mouse RAW264.7 cells treated 30 mins before LPS challenge measured after 6 hrs by luciferase reporter gene assay. Format: cell-based. An outline of the steps:
(§3)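 RAW264.7 cells stably carrying an NF-κB-driven firefly luciferase reporter, seeded at 10^4 cells/well and attached overnight. Pretreated 30 min with compound, then stimulated with LPS 1 μg/mL for 6 h; cells lysed and luciferase activity measured. Compounds screened at 10 μM; those above 98% inhibition were tested at serial concentrations for IC50, alongside BAY 11-7082 as positive control.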
In general terms: Reporter assays use an easily measured gene product as a stand-in for the process of interest.

In experiment [3] the test system is RAW264.7. Description: Antinflammatory activity in mouse RAW264.7 cells assessed as inhibition of LPS-induced nitric oxide production at 20 uM treated 30 mins before LPS challenge measured after 18 hrs by Griess assay. Format: functional, cell-based. An outline of the steps:
(§4)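 RAW264.7 cells seeded in dishes, attached overnight, pretreated 30 min with compound (test compound at 0.6, 1.25 and 2.5 μM; reference inhibitor at 20 μM), then stimulated with LPS 1 μg/mL for 18 h. Medium collected and centrifuged; supernatant nitrite reacted with Griess reagents I and II, absorbance read at 540 nm as measure of NO.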
For orientation: Griess reagent forms a coloured azo dye with nitrite.

The test system of experiment [4] is RAW264.7. Description: Inhibition of LPS-induced NF-kappaB activation in mouse RAW264.7 cells at 20 uM treated 30 mins before LPS challenge measured after 6 hrs by luciferase reporter gene assay. In kind it is cell-based.
In experiment [5] the test system is RAW264.7. The experiment is described as §2. In kind it is cell-based. The gist of the method: as §3
Experiment [6] relates to RAW264.7. As to the kind of experiment: Inhibition of LPS-induced NF-kappaB activation in mouse RAW264.7 cells at 10 uM treated 30 mins before LPS challenge measured after 6 hrs by luciferase reporter gene assay. Format: cell-based. An outline of the steps:
as §3

In experiment [7] the test system is RAW264.7. Description: Inhibition of NF-kappaB-mediated IkappaBalpha degradation in LPS-induced mouse RAW264.7 cells treated 30 mins before LPS challenge measured after 15 mins by Western blot analysis. In kind it is cell-based. An outline of the steps:
(§5)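 RAW264.7 cells in dishes, attached overnight, pretreated 30 min with compound (test compound at 2.5, 5, 10 μM; reference inhibitor at 20 μM), then given LPS 1 μg/mL for 15 min. Total protein in RIPA buffer with protease/phosphatase inhibitors, used for IκB-α; nuclear extract used for p65. Western blot: SDS-PAGE, PVDF, primary antibody overnight at 4 °C, peroxidase secondary 1 h at room temperature, chemiluminescence.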

Experiment [8] deals with Transcription factor p65 (Mus musculus) (UniProt Q04207). As to the kind of experiment: Inhibition of LPS-induced NF-kappaB p65 translocation into nucleus in mouse RAW264.7 cells treated 30 mins before LPS challenge measured after 15 mins by Western blot analysis. Format: cell-based. The gist of the method:
as §5

Experiment [9] relates to RAW264.7. Description: Antinflammatory activity in mouse RAW264.7 cells assessed as inhibition of LPS-induced nitric oxide production at 2.5 uM treated 30 mins before LPS challenge measured after 18 hrs by Griess assay. Format: functional, cell-based. The gist of the method: as §4

Sequence of Transcription factor p65 (Mus musculus) (Q04207 whole entry): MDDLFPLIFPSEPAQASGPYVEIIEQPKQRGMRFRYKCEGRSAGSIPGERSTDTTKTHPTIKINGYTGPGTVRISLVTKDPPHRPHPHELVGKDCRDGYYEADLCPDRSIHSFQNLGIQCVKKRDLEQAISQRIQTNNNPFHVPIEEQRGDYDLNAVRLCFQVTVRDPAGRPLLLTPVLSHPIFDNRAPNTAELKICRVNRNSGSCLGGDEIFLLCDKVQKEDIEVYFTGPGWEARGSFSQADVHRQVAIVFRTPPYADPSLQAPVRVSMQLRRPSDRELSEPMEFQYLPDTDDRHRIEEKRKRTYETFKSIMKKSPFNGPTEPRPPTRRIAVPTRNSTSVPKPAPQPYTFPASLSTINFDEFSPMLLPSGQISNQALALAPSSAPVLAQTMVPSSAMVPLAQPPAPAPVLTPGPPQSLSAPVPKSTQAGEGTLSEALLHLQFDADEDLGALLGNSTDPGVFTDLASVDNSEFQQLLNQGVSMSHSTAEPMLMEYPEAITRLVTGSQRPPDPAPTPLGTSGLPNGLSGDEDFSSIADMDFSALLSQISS

Turning to `CCOC(=O)/C(C#N)=C/c1ccccc1-c1c(C(=O)OC)cc(OC)c(OC)c1OC`, the concentration for 50% growth inhibition (GI50) (in the experiment with A549; in [1]; in the experiment on DU-145; with KB) was over 40 µM in each case.

On to `COc1cc(/C=C(\C)[N+](=O)[O-])c(-c2ccccc2/C=C(\C)[N+](=O)[O-])c2c1OCO2`, for which the IC50 in experiment [2] was found to be 0.81 µM. Further, the GI50 worked out at 13.9 µM with A549, 18.7 µM in experiment [1], 19.8 µM in the experiment on DU-145 and 18 µM with KB.

`Cc1ccc(S(=O)(=O)/C=C/C#N)cc1`: the inhibition entry in the experiment on RAW264.7 [3] and in the experiment with RAW264.7 [4] was “Active” in each case. Also, in experiment [2], 1.72 µM corresponded to half-maximal inhibition (IC50).

As to `CCOC(=O)/C(C#N)=C/c1cc2c(cc1-c1c(/C=C(\C#N)C(=O)OCC)cc(OC)c(OC)c1OC)OCO2`, the GI50 (with A549; in experiment [1]; with DU-145; in the experiment with KB) was over 22 µM throughout.

Consider `COc1cc2cc3c(=O)[nH]c(=O)c-3cc3ccccc3c2c(OC)c1OC`, for which the IC50 in [2] was 1.02 µM. Moreover, the GI50 in the experiment on A549 came out at 2.31 µM; in experiment [1], 2.07 µM; in the experiment on DU-145, 2.34 µM; in the experiment with KB it was 2.67 µM.

The compound `CCOC(=O)/C(C#N)=C/c1ccccc1-c1c(/C=C(\C#N)C(=O)OCC)cc(OC)c(OC)c1OC` yielded an IC50 in experiment [2] of 3.02 µM. Besides, the GI50 in the experiment with A549 came to 7.02 µM; in experiment [1] it was 8.45 µM; with DU-145 it was 8.08 µM; in the experiment on KB, 6.53 µM.

As to `COc1cc(/C=C/[N+](=O)[O-])c(-c2cc3c(cc2/C=C/[N+](=O)[O-])OCO3)c(OC)c1OC`, in [2], the midpoint of inhibition, the IC50, lay at 1.72 µM. Moreover, the GI50 in the experiment on A549 was 8.95 µM; in experiment [1], 8.6 µM; with DU-145 it was 9.09 µM; in the experiment on KB, 5.49 µM.

As for `COc1cc(/C=C(\C)[N+](=O)[O-])c(-c2c(/C=C(\C)[N+](=O)[O-])cc(OC)c(OC)c2OC)cc1OC`, the IC50 in experiment [2] came out at 2.16 µM. The GI50 turned out to be 5.23 µM in the experiment on A549, 7.22 µM in experiment [1], 6.75 µM in the experiment with DU-145 and 13.5 µM with KB.

For the compound `COC(=O)C1=C/c2cc(OC)c(OC)cc2-c2c(cc(OC)c(OC)c2OC)/C=C\1C(=O)OC`, the GI50 (with A549; in experiment [1]; in the experiment with KB) was over 20 µM each time. In addition, the inhibition result with DU-145 was “inactive”.

Consider `COc1c2c(cc(/C=C(\C)[N+](=O)[O-])c1-c1ccccc1/C=C(\C)[N+](=O)[O-])OCO2`, for which the concentration for half-maximal inhibition (IC50) in experiment [2] is 1.61 µM. The GI50 in the experiment on A549 turned out to be 4.02 µM; in [1] it was 12.3 µM; with DU-145 it was 5.02 µM; with KB it was 13.1 µM.

On to `CC(=O)O[C@H]1C(=O)[C@@]2(C)[C@H]([C@H](OC(=O)c3ccccc3)[C@]3(O)C[C@H](OC(=O)[C@H](O)[C@@H](NC(=O)c4ccccc4)c4ccccc4)C(C)=C1C3(C)C)[C@]1(OC(C)=O)CO[C@@H]1C[C@@H]2O` [PACLITAXEL], for which the GI50 with A549 was 0.0076 µM; in experiment [1], 1.8 µM; in the experiment with DU-145 it was 0.006 µM; in the experiment with KB, 0.008 µM.

The compound `COC(=O)c1cc(OC)c(OC)c(OC)c1-c1ccccc1/C=C(\C)[N+](=O)[O-]` registered an IC50 in experiment [2] of 1.61 µM. Moreover, the GI50 with A549 was 6.2 µM; in experiment [1], 6.17 µM; in the experiment with DU-145, 6.56 µM; in the experiment on KB, 6.95 µM.

For `CCOC(=O)/C(C#N)=C/c1cc(OC)c(OC)cc1-c1c(/C=C(\C#N)C(=O)OCC)cc(OC)c(OC)c1OC`, the IC50 in experiment [2] is 3.75 µM. Moreover, the GI50 is 13.8 µM with A549, 15.1 µM in experiment [1], 13.1 µM in the experiment with DU-145 and over 36 µM in the experiment on KB.

For the compound `COc1cc(C=C(C#N)C#N)c(-c2cc3c(cc2C=C(C#N)C#N)OCO3)c(OC)c1OC`, the GI50 with A549 was over 40 µM; in experiment [1] it was over 40 µM; in the experiment with DU-145 it was 19.7 µM; in the experiment on KB it was over 40 µM.

Turning to `COc1cc(C=C(C#N)C#N)c(-c2c(C=C(C#N)C#N)cc(OC)c(OC)c2OC)cc1OC`, the IC50 in [2] is 4.16 µM. Besides, the GI50 worked out at 18 µM in the experiment on A549, 15.9 µM in experiment [1], 10.1 µM with DU-145 and 23.2 µM in the experiment on KB.

Consider `COc1cc(C=C(C#N)C#N)c(-c2ccccc2C=C(C#N)C#N)c(OC)c1OC`, for which the GI50 (in the experiment with A549; in experiment [1]; in the experiment on DU-145; with KB) was over 40 µM throughout.

`COC(=O)c1cc(OC)c(OC)c(OC)c1-c1ccccc1C=C(C#N)C#N`: the 50% growth inhibitory concentration (GI50) is 42 µM in the experiment on A549, 20.6 µM in experiment [1], 21.9 µM with DU-145 and 36.2 µM in the experiment on KB.

With `COc1cc2cc3c(=O)[nH]c(=O)c-3cc3cc4c(cc3c2c(OC)c1OC)OCO4`, the inhibition entry (in the experiment on RAW264.7 [5]; in the experiment on RAW264.7 [7]; in experiment [8]) was “Dose-dependent effect” in each case. Besides, in experiment [2], the IC50 was 0.52 µM. The GI50 in the experiment on A549 stood at 1.38 µM; in experiment [1], 1.45 µM; with DU-145, 1.43 µM; in the experiment with KB, 1.47 µM. Moreover, the inhibition result with RAW264.7 [6] and in the experiment on RAW264.7 [9] was “Active” in each case.

As to `COc1cc(/C=C(\C)[N+](=O)[O-])c(-c2cc3c(cc2/C=C(\C)[N+](=O)[O-])OCO3)c(OC)c1OC`, half-maximal inhibition in experiment [2] (IC50) was put at 0.9 µM. Also, the GI50 worked out at 0.87 µM in the experiment with A549, 1.27 µM in experiment [1], 1.51 µM in the experiment with DU-145 and 0.72 µM with KB.

With `COC(=O)C1=C/c2cc3c(cc2-c2c(cc(OC)c(OC)c2OC)/C=C\1C(=O)OC)OCO3`, the GI50 with A549 is 14.5 µM; in experiment [1] it was 15.4 µM; in the experiment on KB it was 14 µM.

`COc1cc(/C=C/[N+](=O)[O-])c(-c2ccccc2/C=C/[N+](=O)[O-])c(OC)c1OC` yielded an IC50 in experiment [2] of 1.78 µM. The GI50 in the experiment on A549 is 3.07 µM; in experiment [1] it was 4.6 µM; in the experiment with DU-145, 2.09 µM; in the experiment with KB it was 2.58 µM.

For the compound `COc1cc2c(c(OC)c1OC)-c1cc3c(cc1/C=C(C(=O)O)\C(C(=O)O)=C/2)OCO3`, the GI50 (with A549; in experiment [1]; with DU-145; in the experiment with KB) was over 20 µM throughout.

In turn, `COc1cc(/C=C(/C)[N+](=O)[O-])c(-c2ccccc2/C=C(/C)[N+](=O)[O-])c(OC)c1OC` registered an IC50 in experiment [2] of 0.75 µM.

In the case of `COc1cc2cc3c(=O)[nH]c(=O)c-3cc3cc(OC)c(OC)c(OC)c3c2cc1OC`, in experiment [2], the IC50 was determined as 0.52 µM. For the same compound, the GI50 turned out to be 10.1 µM in the experiment on A549, 10.8 µM in experiment [1], 11.3 µM in the experiment with DU-145 and 10.1 µM in the experiment with KB.
